The text below walks through data of paper PMC2901902 (Nature, 2010).

In assay [1] the test system is H3K14ac sites in the C2C12 cell nucleus. As to the kind of experiment: Immunofluorescence co-localization with H3K14ac in C2C12 cell nucleus. The assay is classed as cell-based, mouse. As to conditions: ectopically expressed EGFP-fusion DPF3b; confocal fluorescence imaging. In short, it runs like this:
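C2C12 myoblasts grown in DMEM with 10% fetal calf serum were transfected with full-length human DPF3b fused to EGFP. H3K14ac was stained with the same anti-H3K14ac antibody used for ChIP and a Texas Red-conjugated secondary. Nuclear overlap of the EGFP and Texas Red signals was imaged on an automated confocal microscope and images were overlaid.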

The test system of assay [2] is H3K14ac at the mouse Pitx2 promoter site. As to the kind of experiment: Re-ChIP. The assay is classed as cell-based. As to conditions: transfected C2C12 cells, qualitative.
The subject of another assay is Pitx2. As to the kind of experiment: Endogenous Pitx2 transcript level in transfected C2C12 cells. The class given is cell-based, mouse. As to conditions: C2C12 cells 2 days following transfection.

B1: DPF3b: full length human DPF3b cloned into pEGFP-C1 vector, transfected in C2C12 cells (protein)
chain: MATVIHNPLKALGDQFYKEAIEHCRSYNSRLCAERSVRLPFLDSQTGVAQNNCYIWMEKRHRGPGLAPGQLYTYPARCWRKKRRLHPPEDPKLRLLEIKPEVELPLKKDGFTSESTTLEALLRGEGVEKKVDAREEESIQEIQRVLENDENVEEGNEEEDLEEDIPKRKNRTRGRARGSAGGRRRHDAASQEDHDKPYVCDICGKRYKNRPGLSYHYAHTHLASEEGDEAQDQETRSPPNHRNENHRPQKGPDGTVIPNNYCDFCLGGSNMNKKSGRPEELVSCADCGRSGHPTCLQFTLNMTEAVKTYKWQCIECKSCILCGTSENDDQLLFCDDCDRGYHMYCLNPPVAEPPEGSWSCHLCWELLKEKASAFGCQA
modifications: left off: EGFP, end not stated, kept
Consider B1, for which, in assay [1], the “co-localization with H3K14ac sites in C2C12 cell nucleus” value is given as “co-localized with H3K14ac sites”. Also, in assay [2], the “DPF3b/H3K14ac interaction at Pitx2 promoter” value is reported as “interacts with H3K14ac at the Pitx2 promoter site”. The “enhancement of endogenous Pitx2 transcript” value in the assay with Pitx2 was “more than 3 fold”.
